# Only some compounds are listed: those with a hit (about 3.2% of all), similar ones and a draw of the others.
# DAGLB inh = diacylglycerol lipase beta (human) inhibition; 0.059% of 340,000 active; inhibition, % at 5.17 µM; HEK293T DAGLB membrane lysate, EnzChek fluorogenic substrate; AID 504411; Q8NCG7; in the data active means inhibition above about 34%;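 further: 0% = enzyme with vehicle and 100% = wells lacking enzyme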
# Target sequence (Q8NCG7 whole entry, looked up): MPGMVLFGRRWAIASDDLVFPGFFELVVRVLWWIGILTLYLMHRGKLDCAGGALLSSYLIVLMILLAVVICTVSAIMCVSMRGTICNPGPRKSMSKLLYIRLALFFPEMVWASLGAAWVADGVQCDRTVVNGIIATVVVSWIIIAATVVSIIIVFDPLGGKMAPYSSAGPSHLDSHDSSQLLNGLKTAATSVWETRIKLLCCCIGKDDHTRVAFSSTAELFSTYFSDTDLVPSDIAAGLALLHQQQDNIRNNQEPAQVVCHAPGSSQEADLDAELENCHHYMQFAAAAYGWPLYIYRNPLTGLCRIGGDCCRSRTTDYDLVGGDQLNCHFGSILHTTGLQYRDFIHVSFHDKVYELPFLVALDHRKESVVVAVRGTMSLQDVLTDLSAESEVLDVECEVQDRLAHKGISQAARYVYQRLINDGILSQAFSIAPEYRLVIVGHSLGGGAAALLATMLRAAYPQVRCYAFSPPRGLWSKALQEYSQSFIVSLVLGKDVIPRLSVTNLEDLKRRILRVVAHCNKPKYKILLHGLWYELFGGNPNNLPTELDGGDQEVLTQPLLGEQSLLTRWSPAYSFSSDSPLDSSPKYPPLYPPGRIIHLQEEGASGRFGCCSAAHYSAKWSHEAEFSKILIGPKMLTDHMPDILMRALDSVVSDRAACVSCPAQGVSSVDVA
# mABHD4 FP = ABHD4 (mouse) inhibition, primary FP screen; Q8VD66; purified mABHD4, FP-Rh probe fluorescence polarization; inhibition, % at 8.92 µM; 0.54% of 370,000 active; AID 720543;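 active means inhibition exceeding the mean over every tested compound plus 3 SD, cut at about 30% in these data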;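 further: 0% = plate median of compound wells and 100% = S159A mutant with DMSO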
#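 Assay system: wild-type mouse ABHD4 protein; compound: single nominal dose of 8.92 µM, 0.89% DMSO final; schedule: 45 min + 60 min at 25 °C; measured by: FP readout, ex 525 nm / em 598 nm; evaluation: % inhibition of FP-Rh probe binding versus controls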
# HTRA1 inhibitor = HTRA1 (human) protease inhibition | Q92743 | recombinant HTRA1, FP-rhodamine activity-based probe, fluorescence polarization | inhibition, % at 5.96 µM | 0.5% of 340,000 active | AID 504803; in the data active means inhibition above about 36%;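 further: 0% = enzyme with DMSO and 100% = wells lacking enzyme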
# LEDGF integ inh = blocks HIV-1 LEDGF/p75-dependent DNA integration | TR-FRET IN-LEDGF/p75 DNA integration, Eu/Cy5 | inhibition, % at 3.7 µM | 0.64% of 370,000 active;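 active means inhibition above the screen-wide mean plus 3 SD, cut at about 13% in these data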;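 further: signal is the Cy5 over europium emission ratio at 671 and 618 nm; 0% = plate median of compound wells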
# rCAG binder = molecules binding r(CAG) RNA repeats; inhibition, % at 3 µM; 1.3% of 370,000 active; r(CAG) RNA repeat, TO-PRO-1 dye displacement fluorescence; AID 651821;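 active means inhibition above the plate cutoff, the mean of all test compounds on that plate plus 3 SD, cut at about 35% in these data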;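 further: 0% = DMSO alone and 100% = 100 µM mitoxantrone as full dye displacement; higher means more dye released from RNA so lower well fluorescence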
# PRMT1 inh = PRMT1 (human) inhibition, primary screen; recombinant PRMT1, activity-based probe fluorescence polarization; AID 652257; 1.3% of 370,000 active; inhibition, % at 2.79 µM; Q99873;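 active means inhibition above about 21% made by adding two undisclosed values, limit read from the data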
# rCAG binder conf = r(CAG) RNA repeat binding, confirmation; shares compounds with rCAG binder; TO-PRO-1 dye displacement fluorescence; inhibition, % at 3 µM; 70% of 4,300 active;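 active means inhibition above a per-plate cutoff, the mean inhibition of sample wells plus 3 SD, cut at about 35% in these data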;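 further: loss of TO-PRO-1 fluorescence as compound displaces dye from 1x1 AA loop RNA; 0% = DMSO only wells and 100% = 100 µM mitoxantrone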
# DNA CAG counter = disrupts DNA CAG TO-PRO-1 complex, flagging rCAG hits; 94% of 4,300 active; d(CAG) DNA oligo TO-PRO-1 dye displacement, fluorescence; AID 652068; inhibition, % at 3 µM; shares compounds with rCAG binder;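 active means inhibition above its plate's cutoff, the mean test-well inhibition plus 3 SD, cut at about 4.8% in these data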;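 further: 0% = DNA dye mix with DMSO and 100% = 100 µM mitoxantrone; hits displace the dye from DNA and so lower well fluorescence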
# dCAG dye DR = counter-screen for rCAG binders: inhibitors of DNA CAG TO-PRO-1 complex. shares compounds with rCAG binder. DNA CAG/GTC duplex TO-PRO-1 dye displacement fluorescence. IC50, µM. 20% of 250 active. AID 686960; in the data active means IC50 below about 10 µM
# * hit, by the source's call; i = inactive; nt = no result given.
SMILES,DAGLB inh,mABHD4 FP,HTRA1 inhibitor,LEDGF integ inh,rCAG binder,PRMT1 inh,rCAG binder conf,DNA CAG counter,others
CC1CC(NS(=O)(=O)c2cc3c4c(c2)CCN4C(=O)CC3)CC(C)(C)C1 (stereo unspecified),2,0,-6,-1,-4,2,nt,nt,
CN(C(=O)COC(=O)c1cc(NS(=O)(=O)c2cc([N+](=O)[O-])ccc2Cl)ccc1O)C1CCCCC1,5,-7,-6,-1,56*,1,53*,17*,
COc1ccccc1NS(=O)(=O)c1ccc(NC(=O)c2[nH]nc(OC)c2[N+](=O)[O-])cc1,2,9,-3,0,47*,-2,26,7.2*,
CCc1nnc(NS(=O)(=O)c2ccc(NC(=O)CCC(=O)O)cc2)s1,0,-2,-3,0,-2,2,nt,nt,
CCCN(CCC)S(=O)(=O)c1ccc(NS(=O)(=O)c2ccc(F)cc2)cc1,-1,-2,-6,3,46*,2,35*,8.4*,
CCCN(CCC)S(=O)(=O)c1ccc(NS(C)(=O)=O)cc1,-1,5,5,-1,1,2,nt,nt,
CCOC(=O)Cc1csc(NS(=O)(=O)c2ccccc2)n1,2,0,1,0,4,-1,nt,nt,
CCc1nc2nc(C)c(NS(=O)(=O)c3ccc(C4CCCCC4)cc3)c(=O)n2[nH]1,3,-10,0,-1,49*,1,44*,14*,
CCOC(=O)c1sc(NC(=O)c2ccccc2C(=O)O)c(C(=O)OCC)c1C,1,-11,3,2,45*,8,35*,7.7*,
COC(=O)C1=C(C)Nc2c(c(=O)n(C)c(=O)n2C)C1c1ccncc1 (stereo unspecified),1,-8,4,1,-4,1,nt,nt,
CC(C)OC(=O)c1c(NC(=O)CCC(=O)O)sc2c1CCCCC2,6,4,9,5,32,-2,nt,nt,
Cc1ccc(-c2nc3ccc(Cl)cn3c2Cc2cccc(F)c2)cc1,nt,-17,nt,7,38*,-1,3,3,
Cc1c(NC(=O)c2ccccc2NC(=O)COc2ccccc2)cccc1C(=O)O,-1,-1,1,-4,0,3,nt,nt,
CCc1nnc(NS(=O)(=O)c2ccc(NC(=O)COc3ccc4ccccc4c3)cc2)s1,0,-18,-7,1,30,-2,nt,nt,
O=c1cc(-c2ccccc2Cl)oc2c([N+](=O)[O-])c(O)cc(O)c12,10,-3,-8,1,51*,1,35*,12*,
COc1ccc(S(=O)(=O)NC2CCCC2)cc1Cl,-1,0,1,-1,0,-4,nt,nt,
Fc1cccc(Cc2c(-c3cccc(Br)c3)nc3ccc(Br)cn23)c1,nt,-49,nt,0,55*,-1,7,4,
CC(=O)c1ccc(N(C(=O)CNC(=O)c2ccco2)C(C(=O)NC2CCCC2)c2cccnc2)cc1 (stereo unspecified),0,3,-7,0,7,-1,nt,nt,
Cc1ccc(S(=O)(=O)Nn2c(O)c(C=C3N=c4ccccc4=N3)sc2=S)cc1,24,13,-15,-6,94*,25*,88*,60*,
Cc1cc(Cl)cc2c(N=Nc3ccccc3C(=O)O)c(O)[nH]c12,2,11,-1,-3,39*,-2,92*,76*,
Cc1cccc(OCC(=O)Nc2cccc(C(=O)Nc3ccccc3C(=O)O)c2)c1,5,-34,-35,-1,71*,2,66*,29*,
CC(C)OC(=O)c1c(NC(=O)C2CC=CCC2C(=O)O)sc2c1CCCCC2 (stereo unspecified),12,0,-10,3,56*,0,68*,22*,
Cc1ccc(C(C)NC(=O)c2ccco2)cc1 (stereo unspecified),3,9,2,-3,1,-1,nt,nt,
CCOC(=O)c1c(NC(=O)c2ccccc2C(=O)O)sc2c1CCC2,5,4,-1,0,47*,3,29,7.3*,
Cc1cc(Br)cn2c(Cc3ccccc3C(F)(F)F)c(-c3ccccc3)nc12,nt,-6,nt,-1,6,0,nt,nt,
SMILES,DAGLB inh,mABHD4 FP,HTRA1 inhibitor,LEDGF integ inh,rCAG binder,PRMT1 inh,rCAG binder conf,DNA CAG counter,others
CCOC(=O)c1ccccc1-c1csc(NS(=O)(=O)c2ccc(Cl)cc2)n1,21,13,-4,-3,76*,-1,70*,33*,dCAG dye DR=i
CCc1nnc(NS(=O)(=O)c2ccc(NC(=O)c3cc(Cl)ccc3Cl)cc2)s1,9,-11,-22,2,54*,1,36*,11*,
CC(=O)c1cc2c(ccc3ccccc32)oc1=O,-3,2,4,4,6,-2,nt,nt,
COc1ccc(Cl)cc1NC(=S)NNC(=O)C1(C)CC1(Cl)Cl (stereo unspecified),10,0,-7,1,43*,-2,25,5.5*,
COc1ccc(CNC(=O)COc2cc(O)c3c(c2)OC(C)(C)CC3=O)c(OC)c1,-5,-2,-12,1,-5,4,nt,nt,
O=c1cc(-c2ccccc2Cl)oc2ccc([N+](=O)[O-])c(O)c12,4,2,-3,1,1,1,nt,nt,
O=C(COC(=O)c1cc([N+](=O)[O-])ccc1Cl)NC1CCCC1,3,2,4,-3,-4,3,nt,nt,
Cc1cc(Br)cn2c(Cc3ccccc3C(F)(F)F)c(-c3cccc(Br)c3)nc12,nt,-45,nt,5,47*,10,7,3,
Cc1cc(Nc2cccc(Cl)c2)nc(-c2ccccc2O)n1,-6,-32,-17,-2,36*,3,24,10.0*,
CC(C)Cc1csc(NC(=O)c2ccc(F)cc2)c1C(=O)O,11,13,-6,3,35*,-1,19,2,
COc1ccc(/C=C/c2nnc(NC(=O)c3ccco3)s2)cc1,nt,-10,nt,2,10,6,nt,nt,
CCCN1CCCCC(NC(=O)OC(C)(C)C)C1=O (stereo unspecified),nt,2,nt,0,2,0,nt,nt,
O=C1N=c2ccc(Br)cc2=C1c1sc(=S)n(NS(=O)(=O)c2ccccc2)c1O,3,26,-2,-1,81*,8,80*,50*,

# High-throughput results: PubChem, The Scripps Research Institute Molecular Screening Center
